Measured values reported in ChEMBL document CHEMBL1138845, “Design of non-nucleoside inhibitors of HIV-1 reverse transcriptase with improved drug resistance properties. 2” (J Med Chem, 2004).

How the values were obtained:
[1] = system: HeLa; experiment: Inhibitory concentration against human immunodeficiency virus type 1 (with K103N/G190A resistant mutation) was determined in HeLa-CD4 MAGI assay; assay type: functional, cell-based
Method in brief: (§1)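 Tested against a panel of recombinant, isogenic HIV-1 viruses, wild type and NNRTI-resistant strains carrying engineered single or double RT mutations. The readout was IC50.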

[2] = system: HeLa; experiment: Inhibitory concentration against human immunodeficiency virus type 1 (with K103N/V108I resistant mutation) was determined in HeLa-CD4 MAGI assay; assay type: functional, cell-based; method in brief: as §1
[3] = system: HeLa; experiment: Inhibitory concentration against human immunodeficiency virus type 1 (with K103N/Y181C resistant mutation) was determined in HeLa-CD4 MAGI assay; assay type: functional, cell-based; method in brief: as §1
[4] = system: HeLa; experiment: Inhibitory concentration against human immunodeficiency virus type 1 (with V106A/Y181C resistant mutation) was determined in HeLa-CD4 MAGI assay; assay type: functional, cell-based; method in brief: as §1
[5] = system: HeLa; experiment: Inhibitory concentration against human immunodeficiency virus type 1 (with V108I/Y181C resistant mutation) was determined in HeLa-CD4 MAGI assay; assay type: functional, cell-based; method in brief: as §1
[6] = system: MT4; experiment: Ratio of cytotoxic concentration to that of inhibitory concentration as selectivity index was determined by MT-4 assay; assay type: functional, Homo sapiens
Method in brief: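 Index is the IC50 in uninfected MT4 cells divided by the antiviral IC50 in MT4 cells infected with wild-type HIV-1 or the nevirapine-resistant strain carrying RT mutation Y181C.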

[7] = system: MT4; experiment: Inhibitory concentration against wild type human immunodeficiency virus type 1 was determined by MT-4 assay; assay type: functional, cell-based
[8] = system: Human immunodeficiency virus 1; experiment: Inhibitory concentration against wild type human immunodeficiency virus type 1 was determined by recombinant virus assay; assay type: functional, organism-based
Method in brief: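 Isogenic recombinant HIV-1 carrying wild-type RT, tested in parallel with a panel of NNRTI-resistant RT mutants built on the same background; activity reported as IC50.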

[9] = system: MT4; experiment: Inhibitory concentration against nevirapine resistant strain (with Y181C mutation in HIV-1 RT gene) of human immunodeficiency virus type 1 was determined by MT-4 assay; assay type: functional, cell-based
[10] = system: HeLa; experiment: Inhibitory concentration against human immunodeficiency virus type 1 (with G190A resistant mutation) was determined in HeLa-CD4 MAGI assay; assay type: functional, cell-based; method in brief: as §1
[11] = system: HeLa; experiment: Inhibitory concentration against human immunodeficiency virus type 1 (with K103N resistant mutation) was determined in HeLa-CD4 MAGI assay; assay type: functional, cell-based; method in brief: as §1
[12] = system: HeLa; experiment: Inhibitory concentration against human immunodeficiency virus type 1 (with V106A resistant mutation) was determined in HeLa-CD4 MAGI assay; assay type: functional, cell-based; method in brief: as §1
[13] = system: HeLa; experiment: Inhibitory concentration against human immunodeficiency virus type 1 (with V108I resistant mutation) was determined in HeLa-CD4 MAGI assay; assay type: functional, cell-based; method in brief: as §1
[14] = system: HeLa; experiment: Inhibitory concentration against human immunodeficiency virus type 1 (with Y181C resistant mutation) was determined in HeLa-CD4 MAGI assay; assay type: functional, cell-based; method in brief: as §1
[15] = system: HeLa; experiment: Inhibitory concentration against human immunodeficiency virus type 1 (with Y188C resistant mutation) was determined in HeLa-CD4 MAGI assay; assay type: functional, cell-based; method in brief: as §1

| SMILES | IC50 [1] | IC50 [2] | IC50 [3] | IC50 [4] | IC50 [5] | Ratio [6] | IC50 [7] | IC50 [8] | IC50 [9] | IC50 [10] | IC50 [11] | IC50 [12] | IC50 [13] | IC50 [14] | IC50 [15] |
| --- | --- | --- | --- | --- | --- | --- | --- | --- | --- | --- | --- | --- | --- | --- | --- |
| N#Cc1c(O)nc2ccccc2c1OCC1CCC1 | > 2 µM | > 2 µM | > 2 µM | > 2 µM | > 2 µM | >8000 | > 8 µM | > 2 µM | > 8 µM | > 2 µM | > 2 µM | > 2 µM | > 2 µM | > 2 µM | > 2 µM |
| CCCc1c(O)nc2ccc(Br)cc2c1OC1CCCC1 | > 2 µM | > 2 µM | > 2 µM | > 2 µM | 0.52 µM | >40000 | 0.12 µM | 0.049 µM | 1.7 µM | 0.032 µM | > 2 µM | 0.43 µM | 0.12 µM | > 2 µM | 0.009 µM |
| CCOc1c(O)nc2ccc(Cl)cc2c1OCC1CCC1 | > 2 µM | > 2 µM | > 2 µM | > 2 µM | > 2 µM | >8000 | 0.29 µM | 0.34 µM | 2.09 µM | 0.17 µM | > 2 µM | > 2 µM | 0.89 µM | > 2 µM | 0.39 µM |
| CCCc1c(O)nc2ccc(F)c([N+](=O)[O-])c2c1OCC1CCC1 | > 2 µM | > 2 µM | > 2 µM | 1 µM | > 2 µM | >8000 | 1.2 µM | 1.1 µM | 1.8 µM | 0.54 µM | > 2 µM | > 2 µM | ~1 µM | > 2 µM | 0.25 µM |
| CCCc1c(OC2CCCCC2)c2cc(Cl)ccc2[nH]c1=O | 1 µM | ~2 µM | > 2 µM | 1.1 µM | 0.9 µM | >5000 | 0.058 µM | 0.032 µM | 0.76 µM | 0.054 µM | > 2 µM | 0.98 µM | 0.18 µM | 0.47 µM | 0.012 µM |
| CCCc1c(O)nc2ccc(Cl)cc2c1OC1CCCC1 | > 2 µM | > 2 µM | > 2 µM | > 2 µM | 0.67 µM | >40000 | 0.096 µM | 0.06 µM | 1.7 µM | 0.025 µM | > 2 µM | 0.27 µM | 0.2 µM | > 2 µM | 0.031 µM |
| CCCc1c(O)nc2ccc(OC)cc2c1OC1CCCC1 | > 2 µM | > 2 µM | > 2 µM | > 2 µM | > 2 µM | >40000 | 1.01 µM | 0.42 µM | 24 µM | 0.71 µM | > 2 µM | > 2 µM | 0.54 µM | 0.71 µM | 0.16 µM |
| CCCc1c(O)nc2ccc(F)cc2c1OC#CC1CC1 | 0.49 µM | > 2 µM | 1.4 µM | 0.38 µM | 0.37 µM | >8000 | 0.072 µM | 0.066 µM | 0.081 µM | 0.021 µM | > 2 µM | 0.44 µM | 0.16 µM | 0.001 µM | 0.29 µM |
| CCOc1c(O)nc2ccc(F)cc2c1OCC1CCC1 | > 2 µM | > 2 µM | > 2 µM | > 2 µM | > 2 µM | >8000 | 0.47 µM | 0.58 µM | 1.07 µM | 0.086 µM | > 2 µM | > 2 µM | 1.5 µM | > 2 µM | 0.36 µM |
| CC(C)Cc1c(O)nc2ccc(Cl)cc2c1OC1CCCC1 | > 2 µM | > 2 µM | > 2 µM | > 2 µM | 1.1 µM | >40000 | 0.052 µM | 0.15 µM | 1.6 µM | 0.042 µM | > 2 µM | 1.5 µM | 0.28 µM | 0.037 µM | 0.059 µM |
| CCCc1c(O)nc2ccc(C)cc2c1OC1CCCC1 | > 2 µM | > 2 µM | > 2 µM | > 2 µM | > 2 µM | >40000 | 0.97 µM | 0.4 µM | 6.4 µM | 0.15 µM | > 2 µM | > 2 µM | 0.71 µM | 0.41 µM | 0.24 µM |
| CCc1c(O)nc2ccc(F)cc2c1OCC1CCC1 | 1.1 µM | > 2 µM | > 2 µM | > 2 µM | 0.87 µM | >8000 | 0.039 µM | 0.089 µM | 0.23 µM | 0.11 µM | 0.27 µM | 1.7 µM | 0.25 µM | 0.39 µM | 0.13 µM |
| CCCc1c(O)nc2ccc(Cl)cc2c1OCC1CCC1 | 1.3 µM | > 2 µM | > 2 µM | 0.63 µM | 0.6 µM | >40000 | 0.072 µM | 0.036 µM | 0.39 µM | 0.015 µM | 0.98 µM | 0.124 µM | 0.077 µM | > 2 µM | 0.016 µM |
| CCCc1c(O)nc2ccc(F)cc2c1OCC1CCC1 | > 2 µM | > 2 µM | > 2 µM | 1.7 µM | 0.56 µM | >8000 | 0.069 µM | 0.063 µM | 0.19 µM | 0.046 µM | 1.8 µM | 1.7 µM | 0.29 µM | 0.24 µM | 0.06 µM |
| CCc1c(O)nc2ccc(F)cc2c1OC#CC1CC1 | 0.068 µM | 0.24 µM | 0.3 µM | 0.23 µM | 0.13 µM | >8000 | 0.025 µM | 0.025 µM | 0.015 µM | 0.006 µM | 0.42 µM | 0.34 µM | 0.06 µM | 0.024 µM | 0.1 µM |
